ChEMBL document CHEMBL1150815, “Blepharocalyxins C--E, three new dimeric diarylheptanoids, and related compounds from the seeds of Alpinia blepharocalyx” (2001)

Tests used:
HT-1080 = assay: Antiproliferative activity against human HT1080 cells by MTT assay; assay type: functional; settings: read-out: ED50 (the source's name)
Outline: (§1)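 Cells grown in medium with 10% fetal calf serum, 0.1% sodium bicarbonate and 2 mM glutamine. Viability with and without agents measured by MTT assay. 5-Fluorouracil served as positive control. Activity expressed as ED50 in µM.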

[1] = Antiproliferative activity against mouse Colon 26-L5 cells by MTT assay; assay type: functional; settings: read-out: ED50 (the source's name); outline: as §1

## Oc1ccc(CC[C@H]2CC(O)C(O)[C@@H](c3ccc(O)cc3)O2)cc1 (mixture of isomers)
HT-1080
  EC50: 83.7 µM
[1]
  EC50: 49.4 µM

## Oc1ccc(CC[C@H]2CC=C[C@H](c3ccc(O)cc3)O2)cc1
HT-1080
  EC50: 45.3 µM
[1]
  EC50: 71.2 µM

## Oc1ccc(/C=C/[C@@H]2C[C@H](CCc3ccc(O)cc3)O[C@@H]3C[C@H](CCc4ccc(O)cc4)O[C@H](c4ccc(O)cc4)[C@@H]23)cc1 [BLEPHAROCALYXIN D]
HT-1080
  EC50: 25.7 µM
[1]
  EC50: 3.61 µM

## COc1cc(O)c([C@@H]2C[C@H](CCc3ccc(O)cc3)O[C@H](c3ccc(O)cc3)[C@H]2[C@H](/C=C/C[C@@H](O)CCc2ccc(O)cc2)c2ccc(O)cc2)c(O)c1C(=O)/C=C/c1ccc(O)cc1 [BLEPHAROCALYXIN E]
HT-1080
  EC50: 9.02 µM
[1]
  EC50: 32.2 µM

## Oc1ccc(CC[C@H]2C[C@H](O)[C@H](O)[C@@H](c3ccc(O)cc3)O2)cc1
HT-1080
  EC50: > 100 µM
[1]
  EC50: 44.2 µM

## Oc1ccc(/C=C/[C@H](C[C@@H](O)CCc2ccc(O)cc2)[C@@H]2[C@@H](c3ccc(O)cc3)O[C@@H](CCc3ccc(O)cc3)C[C@@H]2O)cc1 [BLEPHAROCALYXIN C]
HT-1080
  EC50: 54.3 µM
[1]
  EC50: 29.6 µM

## Oc1ccc(CC[C@H]2CC=C[C@@H](c3ccc(O)cc3)O2)cc1
HT-1080
  EC50: 79.4 µM
[1]
  EC50: > 100 µM

## O=c1[nH]cc(F)c(=O)[nH]1 [FLUOROURACIL]
HT-1080
  EC50: 8 µM
[1]
  EC50: 0.53 µM
